Measurements from paper PMC4706799 (Cancer prevention research (Philadelphia, Pa.), 2015).
“And” between values parts separate entries of the source, which are not always exact repeats. Equal entries are not always repeated.

Assays:
[1] = cited from earlier work
[2] = cited from earlier work; remark: listed apart in the source
886LN = test: SRB growth inhibition assay, 886LN; format: cell-based; details: 72 h
Method in brief: (§1)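 SCCHN lines were kept in DMEM/F12 (1:1) with 10% heat-inactivated FBS at 37 °C and 5% CO2; MSK-Leuk1 was kept in keratinocyte basal medium. Cells were seeded in 96-well plates, incubated overnight, then exposed for 72 h to a range of test-compound concentrations (DMSO stock diluted in RPMI, final DMSO <0.1%). Growth inhibition was read by sulforhodamine B staining, and IC50 was calculated by software.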

Tu212 = test: SRB growth inhibition assay, Tu212; format: cell-based
Method in brief: as §1

Tu177 = test: SRB growth inhibition assay, Tu177; format: cell-based
Method in brief: as §1

Tu686 = test: SRB growth inhibition assay, Tu686; format: cell-based
Method in brief: as §1

SQCCY1 = test: SRB growth inhibition assay, SQCCY1; format: cell-based
Method in brief: as §1

MSK-Leuk1 = test: SRB growth inhibition assay, MSK-Leuk1; format: cell-based; details: 72 h
Method in brief: as §1

JHU022 = test: SRB growth inhibition assay, JHU022; format: cell-based
Method in brief: as §1

PCI-13 = test: SRB growth inhibition assay, PCI-13; format: cell-based
Method in brief: as §1

UM-22B = test: SRB growth inhibition assay, UM-22B; format: cell-based; details: 72 h
Method in brief: as §1

SCCHN cell lines = test: Annexin V-PE staining for apoptosis; format: cell-based; details: for concentration sufficient to induce ~80% apoptosis: by 48 h, annexin V-PE
MSK cell line = test: Annexin V-PE staining for apoptosis, MSK; format: cell-based; details: 24 h treatment
Method in brief: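 MSK-Leuk1 premalignant cells, grown in keratinocyte basal medium, were seeded in 6-cm plates to 40–50% confluency. They were treated for 24 h with test compound at doses chosen per cell line (DMSO stock diluted in RPMI, final DMSO <0.1%). Cells were trypsinized, washed in cold PBS, stained with annexin V-PE plus 7-AAD for 15 min at room temperature, and read by flow cytometry. Three independent experiments; mean ± SD; paired two-tailed t-test versus untreated control.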

[3] = Pharmacokinetic study, plasma LC/MS/MS; format: in vivo, A/J mice
Tu686 SCCHN xenografts = test: Nude mouse xenograft model; format: in vivo, nude mice; details: for effect on tumor volume: 50 mg/kg i.p., once/day, five days/week, 17 days
[4] = Body weight and organ toxicity in xenograft study; format: in vivo; details: 50 mg/kg i.p., 17 days
PARP = test: Western blot for PARP cleavage; format: cell-based; details: Tu212, Tu686, MSK-LEUK1, 24 h
Method in brief: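 Tu212, Tu686 and MSK-Leuk1 cells were treated with test compound at indicated doses for 24 h. Whole-cell lysates (20 µg protein) were run on 8–12% SDS-PAGE and transferred to PVDF. Blots were probed with a PARP antibody recognising both full-length and cleaved forms, with β-actin or GAPDH as loading control, and detected by enhanced chemiluminescence.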

cytochrome c = test: Cytochrome c release in the cytoplasm; format: cell-based; details: Tu212 cells
Method in brief: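 Tu212 cells were treated with test compound. Cytosolic and mitochondrial fractions were separated and immunoblotted for cytochrome c, with ERK as cytoplasmic control and Cox4 as mitochondrial control. Equal protein (20 µg) was run on 8–12% SDS-PAGE, transferred to PVDF and detected by enhanced chemiluminescence. Blots shown represent three independent experiments.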

Bcl-2 = test: Western blot, Bcl-2 expression; format: cell-based; details: Tu212 and Tu686, 24 h
Method in brief: (§2)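 Tu212 and Tu686 cells were treated with test compound at indicated doses for 24 h. Whole-cell lysates were immunoblotted for Bcl-2 family proteins (Bcl-2, Bcl-xL, Mcl-1, Bid, Bim, PUMA, NOXA), using 20 µg protein per lane on 8–12% SDS-PAGE and PVDF transfer. β-Actin or GAPDH served as loading control; detection was by enhanced chemiluminescence.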

Bid = test: Western blot, Bid expression; format: cell-based; details: Tu212 and Tu686, 24 h
Method in brief: as §2

Bim = test: Western blot, Bim expression; format: cell-based; details: Tu212 and Tu686, 24 h
Method in brief: as §2

Bcl-xL = test: Western blot, Bcl-xL expression; format: cell-based; details: Tu212 and Tu686, 24 h
Method in brief: as §2

Mcl-1 = test: Western blot, Mcl-1 expression; format: cell-based; details: Tu212 and Tu686, 24 h
Method in brief: as §2

Bcl-2 mRNA = test: Real-time qPCR, Bcl-2 mRNA; format: cell-based; details: Tu212 and Tu686
Method in brief: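 Tu212 and Tu686 cells were treated with test compound at 1 µM and 2 µM (T1) or 2 µM and 3 µM (T2), respectively. Total RNA was column-extracted, and 2 µg was reverse transcribed to cDNA. Bcl-2 mRNA was quantified by SYBR Green real-time qPCR and compared with the corresponding untreated control.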

EGFR = test: Western blot, pEGFR and EGFR; format: cell-based; details: Tu212, Tu686, MSK-LEUK1
AKT = test: Western blot, pAKT and AKT; format: cell-based; details: Tu212, Tu686, MSK-LEUK1
EGFR mRNA = test: Real-time qPCR, EGFR mRNA; format: cell-based; details: Tu212 and Tu686
AKT mRNA = test: Real-time qPCR, AKT mRNA; format: cell-based; details: Tu212 and Tu686
[5] = tested on: mTOR pathway (S6 and 4EBP1); test: Western blot, mTOR pathway readouts; format: cell-based; details: Tu212, Tu686, MSK-LEUK1
Method in brief: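 Tu212, Tu686 and MSK-Leuk1 cells were treated with different doses of test compound. Whole-cell lysates (20 µg protein, 8–12% SDS-PAGE, PVDF) were immunoblotted for p-mTOR, p-S6, S6, p-4EBP1 and 4EBP1, with β-actin or GAPDH loading control and chemiluminescent detection. Blots shown represent three independent experiments.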

FOXO1 and 3 = test: Western blot, FOXO phosphorylation; format: cell-based; details: Tu686 cells, multiple sites
Method in brief: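 Tu686 cells were exposed to test compound, and whole-cell lysates were probed by Western blot for phospho-FOXO1a and phospho-FOXO3a. Equal protein (20 µg) was separated on 8–12% SDS-PAGE and blotted to PVDF, with β-actin or GAPDH as loading control and enhanced chemiluminescence detection. Blots shown represent three independent experiments.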

[6] = tested on: premalignant (MSK-LEUK1) and malignant SCCHN cell lines; test: SRB growth inhibition assay, cell line panel; format: cell-based; details: 72 h, read-out: IC50 values, range over the cell lines
Method in brief: as §1

[7] = cited from earlier work; remark: listed apart in the source
[8] = female, A/J, mouse, plasma, po, 200 mg/kg

Structure (SMILES): COc1cc(/C=C/C(=O)C(=Cc2ccc(F)c(F)c2)C(=O)/C=C/c2ccc(O)c(OC)c2)ccc1O [CDF]
- accumulation in pancreatic tissue, fold higher than curcumin [1]: 10.6 fold
- systemic drug level, fold greater than curcumin [1]: 2.7 fold

Structure (SMILES): O=C1/C(=C/c2ccccc2F)CNC/C1=C\c1ccccc1F [EF24]
- fold better anti-cancer efficacy than natural curcumin in vitro [2]: ~ 10 fold

Structure (SMILES): COc1cc(/C=C/C(=O)/C=C/c2cc(OC)c(O)c(OC)c2)cc(OC)c1O [FLLL12]
- IC50 (886LN; 886LN, SRB assay): 0.72 µM
- IC50 (Tu212; Tu212, 72 h, SRB assay): 0.46 µM
- IC50 (Tu177; Tu177, 72 h, SRB assay): 0.45 µM
- IC50 (Tu686; Tu686, 72 h, SRB assay): 0.68 µM
- IC50 (SQCCY1; SQCCY1, 72 h, SRB assay): 1.55 µM
- IC50 (MSK-Leuk1; MSK-Leuk1 (premalignant), SRB assay): 0.35 µM
- IC50 (JHU022; JHU022, 72 h, SRB assay): 0.77 µM
- IC50 (PCI-13; PCI-13, 72 h, SRB assay): 0.35 µM
- IC50 (UM-22B; UM-22B, SRB assay): 0.57 µM
- fold more potent than curcumin in inducing apoptosis (SCCHN cell lines; SCCHN cell lines): 5–10 fold
- concentration sufficient to induce ~80% apoptosis (SCCHN cell lines): 1 to 3 µM
- apoptosis (MSK cell line): more than 80%
- AUC (0-∞) ([3]; 200 mg/kg oral): 418.5 ng·h/mL
- AUC, fold greater than curcumin ([3]; 200 mg/kg oral): 3–4 fold
- Cmax, fold greater than curcumin ([3]; 200 mg/kg oral): 4.3 fold and ~ 4.0 fold and 3–4 fold
- terminal elimination half-life (t½) ([3]; 200 mg/kg oral): 4.8 h
- Tmax ([3]; 200 mg/kg oral, DMSO/0.5% CMC, plasma): 0.5 h
- Cmax ([3]; 200 mg/kg oral, plasma): 241.5 ng/mL
- effect on tumor volume (Tu686 SCCHN xenografts): significantly reduced tumor volume
- toxicity (H&E of major organs, body weight) [4]: without inducing any notable toxicity
- cleavage of PARP (PARP): markedly induced the cleavage of PARP
- release of cytochrome c in the cytoplasm (cytochrome c): caused release of cytochrome c
- expression of Bcl-2 protein (Bcl-2): inhibited
- expression of Bid (full length) (Bid): inhibited
- expression of Bim (Bim): increased
- expression of Bcl-xL (Bcl-xL): remained mostly unchanged
- expression of Mcl-1 (Mcl-1): remained mostly unchanged
- expression of Bcl-2 mRNA (Bcl-2 mRNA): increased rather than decreased
- phosphorylation of EGFR (EGFR): inhibited the phosphorylation
- total EGFR protein (EGFR): inhibited
- phosphorylation of AKT (AKT): inhibited the phosphorylation
- total AKT protein (AKT): inhibited
- mRNA expression of EGFR (EGFR mRNA): strongly inhibited the mRNA expression
- mRNA expression of AKT (AKT mRNA): strongly inhibited the mRNA expression
- phosphorylation of S6 and 4EBP1 [5]: strongly inhibited phosphorylation
- phosphorylation of FOXO1 and 3 (FOXO1 and 3): strongly inhibited the phosphorylation

Structure (SMILES): CN1C/C(=C\c2ccccn2)C(=O)/C(=C/c2ccccn2)C1 [UBS109]
- fold better anti-cancer efficacy than natural curcumin in vitro [2]: ~ 10 fold

Structure (SMILES): O=C1/C(=C/c2ccccn2)CNC/C1=C\c1ccccn1 [compound 31]
- fold better anti-cancer efficacy than natural curcumin in vitro [2]: ~ 10 fold

Structure (SMILES): COc1cc(/C=C/C(=O)CC(=O)/C=C/c2ccc(O)c(OC)c2)ccc1O [curcumin, reference compound]
- IC50 (886LN): 17.4 µM
- IC50 (Tu212; TU212, 72 h): 6.97 µM
- IC50 (Tu177; 72 h): 5.25 µM
- IC50 (Tu686; Tu 686, 72 h): 6.7 µM
- IC50 (SQCCY1; 72 h): 12.6 µM
- IC50 (MSK-Leuk1): 6.81 µM
- IC50 (JHU022; 72 h): 4.53 µM
- IC50 (PCI-13; 72 h): 5.73 µM
- IC50 (UM-22B): 7.76 µM
- IC50 [6]: 4.53 to 17.4 µM
- concentration sufficient to induce ~80% apoptosis (SCCHN cell lines): 10 to 15 µM
- AUC(0-inf) [3, 8]: 131 ng·h/mL
- Cmax [3, 8]: 55.6 ng/mL
- Tmax [3, 8]: 0.25 h
- half-life [3, 8]: 7.7 h
- effect on tumor volume (Tu686 SCCHN xenografts): had no effect
- efficacy in xenograft study (Tu686 SCCHN xenografts; 150 mg/kg, earlier study, data not shown): did not find any efficacy
- phosphorylation of EGFR (EGFR): inhibited the phosphorylation
- total EGFR protein (EGFR): inhibited
- phosphorylation of AKT (AKT): inhibited the phosphorylation
- total AKT protein (AKT): inhibited
- mRNA expression of EGFR (EGFR mRNA): strongly inhibited the mRNA expression
- mRNA expression of AKT (AKT mRNA): strongly inhibited the mRNA expression
- oral bioavailability [7]: ~ 1%
